Screens: PubChem BioAssay, several laboratories
Rows were chosen to be rich in hits. Some 2.9% of all compounds tested hit in one or more screens of this group.
FAS-TE inh: blocks the thioesterase domain of human fatty acid synthase; recombinant FAS-TE, OMFH fluorogenic substrate, fluorescence endpoint; P49327; AID 602261; 360,000 tested, 0.67% active; inhibition, % at 15 µM;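 active means compounds whose normalised, plate-corrected inhibition of enzyme fluorescence in the single-dose primary screen is 50% or more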
ADAM10 inh: inhibitors of human ADAM10; O14672; 370,000 tested, 0.62% active; recombinant ADAM10, EDANS/DABCYL FRET peptide cleavage, 3 h; AID 720582; inhibition, % at 7 µM;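 active means inhibition above a per-campaign cutoff equal to the mean of compounds falling between control-based bounds plus 3 SD, cut at about 20% in these data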
CendR NRP1 mod: alters CendR peptide binding to human NRP-1. inhibition, % at 25 µM. 360,000 tested, 0.85% active. FAM-RPARPAR peptide binding to NRP-1, fluorescence polarization. O14786;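 active means inhibition or corrected inhibition above about 18%, plus a signal ratio from 0.5 to 1.5, limit read from the data, passing the limit was not always enough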
CaV13 FRET inh: Disruptors of the CACNA1D IQ motif to Ca2+-dependent inactivation inhibitor domain association, primary screening, Förster resonance energy transfer in intact living … | inhibition, % at 12.3 µM | HEK cells, CFP/YFP FRET ICDI-IQ, plate reader, 10 min; percent FRET-ratio fall versus neutral wells | 340,000 tested, 0.098% active | AID 743397;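 active means mean replicate inhibition of at least 30% and at least 1% of replicates passing that level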
Arr AP2 block: blocks beta-arrestin peptide binding to AP2 adaptin. 340,000 tested, 0.31% active. AID 504490. FITC-arrestin peptide / GST-AP2 beads, flow cytometry; AP2 beta2 appendage carries R879A mutation. inhibition, % at 10 µM;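 active means inhibition above a set limit, near 3 SD of compounds lacking own fluorescence, cut at about 54% in these data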
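Material – GST-tagged AP2 beta2-adaptin appendage (R879A) on 4 µm glutathione beads · Probe or stimulus – fluorescein-tagged arrestin peptide at 50 nM final · Timing – 12 min plus 1 h, RT · Detection – bead flow cytometry, FITC channel · Read-out basis – inhibition as reduced fluorescein signal on beads, percent · Medium – PBS plus Tween 20 (0.05%) and BSA (0.1%)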
ADAM17 inh: inhibits human ADAM17; inhibition, % at 6.95 µM; P78536; recombinant ADAM17, EDANS/DABCYL FRET peptide cleavage; AID 720648; 370,000 tested, 0.83% active;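 active means inhibition above the mean of compounds lying between control limits plus 3 SD, set per campaign, cut at about 8.5% in these data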
Target sequence (P78536 215-824 limits assumed): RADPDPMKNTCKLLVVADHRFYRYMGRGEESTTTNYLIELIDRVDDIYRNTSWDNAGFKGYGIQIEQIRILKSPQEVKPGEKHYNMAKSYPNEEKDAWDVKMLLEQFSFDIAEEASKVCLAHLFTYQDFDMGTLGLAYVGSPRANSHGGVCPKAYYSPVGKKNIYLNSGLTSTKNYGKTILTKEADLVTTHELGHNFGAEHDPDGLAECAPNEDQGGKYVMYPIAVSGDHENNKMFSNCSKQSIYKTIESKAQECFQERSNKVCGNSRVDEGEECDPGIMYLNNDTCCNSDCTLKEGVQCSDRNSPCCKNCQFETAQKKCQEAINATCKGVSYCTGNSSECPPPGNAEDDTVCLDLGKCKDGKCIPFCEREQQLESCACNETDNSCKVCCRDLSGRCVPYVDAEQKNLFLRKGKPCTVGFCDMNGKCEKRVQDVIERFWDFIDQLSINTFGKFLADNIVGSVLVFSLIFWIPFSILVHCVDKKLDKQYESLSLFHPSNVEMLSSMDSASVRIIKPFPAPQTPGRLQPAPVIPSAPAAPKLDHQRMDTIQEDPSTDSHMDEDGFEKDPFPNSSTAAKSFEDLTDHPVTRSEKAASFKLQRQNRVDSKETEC
Hits are given with their value; i = inactive; nt = not tested or not shown; + = active, no number.

SMILES	FAS-TE inh	ADAM10 inh	CendR NRP1 mod	CaV13 FRET inh	Arr AP2 block	ADAM17 inh
CC1(C(=O)NS(=O)(=O)c2ccc(C#N)cc2)CCN1C(=O)c1cccc2ccccc12 (stereo not given)	i	i	i	i	nt	i
COc1ccc(CNC(=O)CCNS(=O)(=O)c2ccc(Cl)cc2)cc1	i	i	28	i	i	i
COC(=O)C1=C(C)N(CCCC(=O)O)C(=O)NC1c1ccc(-c2ccccc2)cc1 (stereo not given)	i	i	30	i	i	i
Cc1cccc(C)c1NC(=O)C(c1ccccc1)N1CCN(c2ccc(C(F)(F)F)cn2)CC1 (stereo not given)	i	i	i	nt	nt	i
COc1ccc(C(=O)c2coc3c2C(=O)C(=O)c2ccccc2-3)cc1	i	i	25.2	i	i	i
COc1ccc(NC(=O)C2C3C=CC(C3)C2C(=O)O)cc1 (stereo not given)	i	i	i	i	i	i
O=C(O)c1ccc(CSc2nnc(-c3ccccc3)n2-c2ccccc2)cc1	i	i	i	i	i	i
O=S(=O)(c1ccccc1)N1CC2CC(Br)C(Br)CC21 (stereo not given)	i	i	i	i	nt	i
CCCCc1ccc(S(=O)(=O)N2CCC3(CC2)OCCO3)cc1	i	i	32.6	i	i	i
CSCCC(NC(=O)c1ccccc1Cl)C(=O)Nc1ccc(C)c(S(=O)(=O)N2CCOCC2)c1 (stereo not given)	i	i	i	i	i	i
COc1ccc([N+](=O)[O-])cc1NC(=O)C(C)N(C)Cc1ccc(Br)cc1 (stereo not given)	i	i	i	i	i	i
CCOc1ccccc1NC(=O)Cn1cnc2c(cnn2-c2ccc(C)c(C)c2)c1=O	i	i	38	nt	nt	i
Cc1ccccc1NC(=O)CCC(=O)N/N=C/c1cccnc1	i	i	21.6	i	i	i
Nc1ccc(N2CCCCC2)c2nonc12	i	i	29	i	i	i
O=C(Oc1cccc2c(=O)[nH]ccc12)c1ccccc1	i	i	i	i	i	i
O=[N+]([O-])c1ccc(OC[C@@H](O)CN2CCC(C(O)(c3ccccc3)c3ccccc3)CC2)c(Cl)c1	nt	i	nt	nt	nt	i
O=C(Nc1cc([N+](=O)[O-])ccc1N1CCCC1)c1ccccc1	i	i	i	i	i	i
CCOC(=O)C1=NOC(Cn2cc(C#N)c(=O)n(C)c2=O)C1 (stereo not given)	i	i	36	i	i	i
COc1ccc(-c2nn(-c3ccccc3)cc2/C=N/NC(N)=S)cc1OC	i	i	i	i	i	i
Cc1cc(C(=O)CN2C(=O)C3CC=CCC3C2=O)c(C)n1-c1ccccc1 (stereo not given)	i	i	29	i	i	i
C#CCN1CC(N(C)CCOC(=O)c2cc3ccccc3[nH]2)CS1(=O)=O (stereo not given)	nt	i	nt	nt	nt	i
COC(=O)C(C(=O)OC)c1ccc(-n2cccc2)cc1	i	i	i	i	56	i
CCOC(=O)c1ccc2[nH]c(C)c(C)c2c1	i	i	45.5	i	i	i
O=C(/C=C/c1cccnc1)c1ccc(NC(=O)c2cccc(Br)c2)cc1	i	i	19.0	i	i	i
Cc1ccc(NS(=O)(=O)c2ccc(C(=O)NCCCN3CCCC3=O)cc2)cc1	i	i	i	i	i	i
SMILES	FAS-TE inh	ADAM10 inh	CendR NRP1 mod	CaV13 FRET inh	Arr AP2 block	ADAM17 inh
N#C/C(=C\c1ccc(N2CCOCC2)o1)C(=O)NCCc1ccccc1	i	i	i	+	i	i
O=C(Nc1cccc(OC(F)(F)F)c1)C1Cc2c(-c3ccc4c(c3)OCO4)ccnc2O1 (stereo not given)	i	i	i	i	nt	i
CSCCC(c1nc2ccccc2[nH]1)n1c(/C=C/c2ccc(F)c(F)c2)nc2ccccc21 (stereo not given)	nt	i	i	i	nt	i
CC(C)(C)C(=O)NNc1nc(-c2ccccc2)c2cc(Br)ccc2n1	i	i	i	i	i	i
Cc1ccc(NC(=S)c2nc3ccccc3[nH]2)c(C)c1	i	i	i	i	i	8.9
c1ccn2c(SCc3ccc4c(c3)OCO4)nnc2c1	i	i	24.4	i	i	i
COC(=O)C(C(C)C)N(Cc1cc(OC)cc(OC)c1)S(=O)(=O)CCl (stereo not given)	i	i	i	i	i	i
C=CCc1c(O)c(CC)cc2c(C)cc(=O)oc12	i	i	i	+	i	i
